Screening results from PubChem.
Rows were chosen to be rich in hits. Some 6.8% of all compounds tested hit in one or more screens of this group.
AI-2 QS mod – modulates the Vibrio harveyi AI-2 quorum sensing system; 300,000 tested, 0.4% active; activity change, % at 7.5 µM; Vibrio harveyi JMH597 AI-2 luminescence/OD600 ratio, 9 h; hits give low values; strain lacks LuxN and CqsS sensors; 0 = neutral-control median; in the data active = activity change below about -75%, passing the limit was not always enough; inconclusive = no clear call, values can overlap the other calls;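 note: luminescence divided by OD600 gain over 9 h not by final OD600 alone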
ALR H2O2 inh – blocks human ALR sulfhydryl oxidase activity. P55789. 290,000 tested, 3.8% active. inhibition, % (concentration not given with the values). purified ALR, DTT oxidation, H2O2 HRP-luminol luminescence;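 active = mean replicate inhibition above about 79%, with every replicate also reaching it, limit read from the data; inconclusive = only one of the two criteria met; inactive = mean below limit and not every replicate reaching it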
Target sequence (P55789 whole entry, looked up): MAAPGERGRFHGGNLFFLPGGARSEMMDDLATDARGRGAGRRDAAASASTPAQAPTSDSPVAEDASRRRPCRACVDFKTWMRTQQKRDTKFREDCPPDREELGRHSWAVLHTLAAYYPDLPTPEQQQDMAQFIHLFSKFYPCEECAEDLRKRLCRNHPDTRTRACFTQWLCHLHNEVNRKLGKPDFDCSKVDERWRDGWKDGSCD
core dimer inh – HCV core protein dimerization inhibition; 300,000 tested, 0.33% active; TR-FRET GST/Flag-core106 dimerization, 1536-well; inhibition, % at 5 µM;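 active = inhibition above the mean of all tested compounds plus 3 SD, set per screening campaign, cut at about 45% in these data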
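assay system = GST-tagged and Flag-tagged HCV core protein residues 1-106 | controls = unlabelled core106 and no-GST-core106 wells | incubation = compound-protein-antibody incubation 4 h at 22.5 °C | probe or stimulus = Eu donor and XL665 acceptor anti-tag antibodies | read-out = % inhibition based on acceptor/donor emission ratio | signal = TR-FRET 671 and 617 nm emission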
PHOSPHO1 inh – PHOSPHO1 (human) inhibition; Q8TCT1; recombinant PHOSPHO1, absorbance phosphatase assay; inhibition, % at 13.3 µM; 290,000 tested, 1.1% active; AID 1565; in the data active = inhibition above about 60%
Target sequence (Q8TCT1 whole entry, looked up): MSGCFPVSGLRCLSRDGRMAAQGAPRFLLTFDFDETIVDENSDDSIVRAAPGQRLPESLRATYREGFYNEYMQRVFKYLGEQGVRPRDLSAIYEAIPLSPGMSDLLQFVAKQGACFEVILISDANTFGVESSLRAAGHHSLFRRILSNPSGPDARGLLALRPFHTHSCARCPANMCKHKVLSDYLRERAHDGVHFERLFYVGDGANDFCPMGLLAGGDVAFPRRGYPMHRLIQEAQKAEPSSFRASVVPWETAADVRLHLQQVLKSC
HSF1 inh – HSF1 inhibition | NIH3T3-HGL HSE-luciferase, MG132-induced, luminescence 8 h; hits give low values | activity change, negative = inhibition, % at 7.5 µM (by protocol) | 300,000 tested, 0.77% active;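 active = more than half of replicate wells show activity change below -50%, luminescence cut by over half; inconclusive = some wells, but at most half, below -50%; inactive = no replicate well below -50%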;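 note: luciferase reports HSF-1 transcriptional activity via heat shock element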
HSF-1 act – increases HSF-1 driven luciferase reporter signal; NIH3T3-HGL HSF-1 luciferase reporter, MG132, 8 h; 100% = twice DMSO control signal; activation, % at 9 µM; 300,000 tested, 1.7% active;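 active = mean replicate activation of at least 50% with a set share of replicates each reaching 50%; inconclusive = only one of those two conditions met; inactive = mean below 50% and too few replicates reaching it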
Numbers stand for hits; - = inactive; ? = inconclusive; . = not tested or not shown.

SMILES | AI-2 QS mod | ALR H2O2 inh | core dimer inh | PHOSPHO1 inh | HSF1 inh | HSF-1 act
CCOC(=O)c1nnn(CC(=O)NC(=O)Nc2ccc(F)cc2)c1C(=O)OCC | - | - | - | - | -72 | -
C/C(=N/NC(=O)c1ccoc1C)C12CC3CC(CC(C3)C1)C2 | - | - | - | - | - | 59
COc1ccc2c(/C=N/NS(=O)(=O)c3ccc(C)cc3)c[nH]c2c1 | - | 89 | - | - | . | .
Cc1nc(NC(C)c2ccccc2)sc1C(=O)Nc1ccccc1 (configuration not stated) | - | - | - | 60.9 | -86.8 | -
CCn1c(C)nc2cc(C(=O)NNC(=S)Nc3ccc(Cl)cc3Cl)ccc21 | - | . | - | - | - | -
CSc1cccc(NC(=O)c2cccc3cccnc23)c1 | - | - | - | - | - | 53.8
CC(=O)c1ccc(NC(=O)C(C)OC(=O)c2ccc(NS(=O)(=O)c3ccc(F)c(F)c3)cc2)cc1 (configuration not stated) | - | - | - | - | - | -
COC(=O)C1=NN(N=O)C2(CC(=O)N(c3cc(C)cc(C)c3)C2=O)C1 (configuration not stated) | - | 85 | - | - | - | -
COc1ccc(-c2nc(CS(=O)CC(=O)NCc3ccc(F)cc3)c(C)o2)cc1 (configuration not stated) | - | 99 | - | - | - | -
NC(=O)c1ccsc1NC(=O)c1nc(-c2ccccc2)n(-c2ccccc2)n1 | - | 86 | - | - | - | -
COc1ccc(CC(=O)N2CCN(C(=O)Cc3ccc(OC)cc3)CC2)cc1 | - | - | - | - | - | -
O=c1[nH]c2cc(NCCO)c([N+](=O)[O-])cc2[nH]1 | - | . | - | - | - | -
N#C/C(=C/C=C/c1ccccc1)C(=O)Nc1ccccc1 | . | - | - | - | - | -
CCOC(=O)c1[nH]c2ccc(C)cc2c1NC(=O)CN1CCCCC1 | - | 98 | - | - | - | -
CCOC1=C/C(=C/c2c(N)n3oc(C)cc3nc2=O)C=CC1=O | - | 91 | - | - | - | -
COc1ccc2c(C=O)cn(C)c2c1 | - | - | - | - | - | -
COC(=O)c1ccc2c(=O)n(Cc3ccc(C(=O)NCCCN4CCC(C)CC4)cc3)c(=S)[nH]c2c1 | - | - | - | - | - | -
Cc1ccccc1NC(=O)CC1SC(=O)N(c2ccccc2)C1=O (configuration not stated) | - | 97 | - | - | - | -
CCNc1nc(NCC)n2c(SC(C(=O)Nc3cc(C)ccc3OC)c3ccccc3)nnc2n1 (configuration not stated) | - | . | - | - | - | -
CC(=O)Nc1ccc(NC(=O)c2cc(=O)c3cc(C)c(C)cc3o2)cc1 | - | - | - | - | - | -
COc1ccc(-c2n[nH]c(=S)n2-c2ccc(C)cc2)cc1OC | - | 89 | - | - | - | -
C/C(N)=C(/C#N)C(=O)CSc1nc2cc(Cl)ccc2s1 | - | - | - | - | - | 76
CCCS(=O)(=O)N1CCN=C1SCc1cccnc1 | - | 99 | - | - | - | -
COc1cc(=O)[nH]c(SC(C)C(=O)Nc2nc3c(s2)CCCC3)n1 (configuration not stated) | - | - | - | - | - | -
CCn1c(-c2ccc(OC)c(OC)c2)n[nH]c1=S | - | . | - | - | - | -
SMILES | AI-2 QS mod | ALR H2O2 inh | core dimer inh | PHOSPHO1 inh | HSF1 inh | HSF-1 act
COc1cc(C(=O)N2CCN(C(=O)CC(C)C)CC2)cc(OC)c1OC | - | - | - | - | -73 | -
Cc1ccc(-c2csc(NC(=O)CSc3nc4ccccc4[nH]3)n2)cc1 | - | . | . | - | - | -
C=CCOn1c(=O)c(-c2ccc(F)cc2)[n+]([O-])c2ccccc21 | - | . | . | - | - | -
C=CCNc1nnc(SC2CC(=O)N(c3ccc(OC)cc3)C2=O)s1 (configuration not stated) | - | - | - | 93 | - | -
Cc1ccc(NC2c3ncccc3C(=O)N2Cc2ccc(F)cc2)cc1 (configuration not stated) | - | 97 | - | - | - | -
O=S(=O)(c1ccccc1)c1nc(Nc2ccccc2N2CCOCC2)sc1Cl | - | - | - | 79 | - | -
O=C(Cn1nc(-c2ccccc2)ccc1=O)N1CCCCC1 | - | - | - | - | -79 | -
COc1cc(/C=C/c2ccc3cccc(O)c3n2)cc(Cl)c1OC | - | - | - | - | - | 72
COc1ccccc1OCC(=O)Nc1ccc(N2CCOCC2)cc1N1CCOCC1 | . | - | . | . | . | .
COC(=O)C1=C(C(=O)OC)C(c2ccccc2O)c2sc(=O)[nH]c2S1 (configuration not stated) | - | - | - | - | - | -
O=C1NN(c2ccccc2)C(=O)/C1=C\c1coc2ccc(O)cc2c1=O | - | 99 | - | - | - | -
CC(C)C(C(=O)O)N1C(=O)/C(=C/C=C/c2ccco2)SC1=S (configuration not stated) | - | 99 | 57 | - | - | -
Cc1ccccc1SCC(=O)N/N=C/c1ccc(F)cc1 | - | - | - | - | - | -
Cc1ccc(C2CC(c3ccco3)n3ncnc3N2)cc1 (configuration not stated) | - | - | - | - | - | -
COc1ccc(S(=O)(=O)N2CC(C)OC(C)C2)cc1C(=O)N1CCCCC1 (configuration not stated) | - | - | - | - | - | -
Cc1cc(C(=O)COC(=O)c2ccc3c(c2)NC(=O)CS3)c(C)n1CCc1ccc(Cl)cc1 | - | - | 48 | - | - | -
N#Cc1cccc(S(=O)(=O)N2CCN(c3ccnc4cc(Cl)ccc34)CC2)c1 | - | - | - | - | - | -
CCOC(=O)N1CCC(NC(=O)CS(=O)Cc2nc(-c3ccc(Cl)cc3)oc2C)CC1 (configuration not stated) | - | 99 | - | - | - | -
O=C(CN1CCOCC1)Nc1ccc(-c2nc3ccccc3[nH]2)cc1 | - | - | - | - | - | 56
CCN1C(=O)c2cccc3c(S(=O)(=O)Nc4ccccc4)ccc1c23 | - | - | - | - | - | 58.6
CN(C)c1ccc(Nc2nc(N)c([N+](=O)[O-])c(N3CCOCC3)n2)cc1 | - | 99 | - | - | - | -
NC(=O)/C(=C/c1ccco1)C(N)=S | - | - | - | - | - | -
CCCCOc1ccc(C(=O)Nc2ccc(C)cc2[N+](=O)[O-])cc1 | - | - | - | - | - | -
Cc1nc2cc(NC(=O)CCS(=O)(=O)c3ccccc3)ccc2s1 | - | - | - | - | - | 52
Fc1ccc(C2NC(=S)NC3=C2N2CCC3CC2)cc1 (configuration not stated) | - | - | - | 75.5 | - | 53.5
O=c1c2ccccc2nc(-c2ccc(F)cc2)n1NCc1ccccc1O | - | - | - | - | - | -
CCCS(=O)(=O)N1CCCC(C(=O)Oc2ccc(OC)cc2)C1 (configuration not stated) | - | - | - | . | - | -
